Entries after “also recorded” stand apart in the source; their conditions may differ.
Experiments:
ISRE = ISRE activity in ISRE-bla THP-1 reporter cells; type: cell-based; settings: compound 5 μM + IFN-α, compared with compound 1
Summary of the method: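 ISRE-bla THP-1 cells at 5×10^4/well in RPMI with 10% dialyzed FBS, 0.1 mM non-essential amino acids, 1 mM pyruvate and pen/strep. Test compound (1 mM DMSO stock) was diluted in IFN-α medium, giving final 5 μM compound ([…]) and final 100 U/mL IFN-α. Incubation 16 h, then CCF4-AM FRET substrate 3 h at RT in the dark. Excitation 405 nm; background-subtracted 465/535 nm emission ratio. Two-point normalized: reference sulfonamide + IFN-α = 200%, IFN-α alone = 100%; mean ± SEM.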

[1] = Stability of compound in DMSO stock and in assay media; type: physicochemical
NF-κB = NF-κB activation in THP1-Blue NF-κB reporter cells; type: cell-based; settings: compound 5 μM + LPS, compared with compound 1
Summary of the method: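 THP1-Blue NF-κB cells at 10^5/well in RPMI with 10% FBS, pen/strep and Normocin. Test compound (1 mM DMSO stock) was diluted into LPS medium, giving final 5 μM compound ([…]), with LPS co-added. After 20 h, supernatant SEAP was measured colorimetrically with QuantiBlue at 630 nm. Two-point normalized: reference sulfonamide + LPS = 200%, LPS alone = 100%; mean ± SEM.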

[2] = test system: C57BL/6 (wild-type, WT) mice; type: in vivo
Summary of the method: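 Female/male not stated; C57BL/6 wild-type mice aged 7–9 weeks, 8 per group. Test compound mixed with ovalbumin (20 μg/animal) and MPLA and injected into the gastrocnemius muscle on days 0 and 21. Mice then bled, and serum OVA-specific IgG titres measured by ELISA. Data given as mean ± SEM.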

Row | stability of stock in DMSO (in words) [1] | Compound | ISRE activity (in words) (ISRE) | NF-κB activity (in words) (NF-κB) | systemic toxicity, as indicated by behavior change or weight loss (in words) ([2]; mice co-immunized with MPLA, ovalbumin and compound) | OVA-specific IgG antibody titers versus MPLA alone (in words) ([2]; mice, n=8 per group, intramuscular, ovalbumin 20 μg/animal + MPLA + compound, days 0 and 21)
1 | stable | CCOc1ccc(S(=O)(=O)N(C(C)=O)c2cc(OC)c(Cl)cc2OC)cc1 [Compound 48, N-(4-chloro-2,5-dimethoxyphenyl)-N-((4-ethoxyphenyl)sulfonyl)acetamide] | active | – | – | –
2 | – | COc1cc(NS(=O)(=O)c2ccc(C(=O)O)cc2)c(OC)cc1Cl [Compound 28, 4-(N-(4-chloro-2,5-dimethoxyphenyl)sulfamoyl)benzoic acid] | lost activity | lost activity | – | –
3 | – | CCOc1ccc(S(=O)(=O)N(CC(C)C)c2cc(OC)c(Cl)cc2OC)cc1 [Compound 41, N-(4-chloro-2,5-dimethoxyphenyl)-4-ethoxy-N-isobutylbenzenesulfonamide] | regained the activity | regained the activity | – | –
4 | – | CCOc1ccc(S(=O)(=O)N(CCCNC(=O)OC(C)(C)C)c2cc(OC)c(Cl)cc2OC)cc1 [Compound 52, tert-Butyl (3-((N-(4-chloro-2,5-dimethoxyphenyl)-4-ethoxyphenyl)sulfonamido)propyl)carbamate] | reduction in activity | reduction in activity | – | –
5 | – | CCOc1ccc(NS(=O)(=O)c2cc(OC)c(Cl)cc2OC)cc1 [Compound 31, 4-Chloro-N-(4-ethoxyphenyl)-2,5-dimethoxybenzenesulfonamide] | inactivity | inactivity | – | –
6 | – | CCOc1ccc(S(=O)(=O)Nc2cc(OC)ccc2OC)cc1 [Compound 6, N-(2,5-dimethoxyphenyl)-4-ethoxybenzenesulfonamide] | retained activity | retained activity | – | –
7 | – | C#CCCN(c1cc(OC)c(Cl)cc1OC)S(=O)(=O)c1ccc(OCC)cc1 [Compound 43, N-(but-3-yn-1-yl)-N-(4-chloro-2,5-dimethoxyphenyl)-4-ethoxybenzenesulfonamide] | retained activity almost equivalent to that of compound 1 | retained activity almost equivalent to that of compound 1 | – | –
8 | – | CCOc1ccc(S(=O)(=O)N(C)c2cc(OC)c(Cl)cc2OC)cc1 [Compound 33, N-(4-chloro-2,5-dimethoxyphenyl)-4-ethoxy-N-methylbenzenesulfonamide] | – | – | without demonstrable systemic toxicity | statistically significant increases
9 | – | CCCCOc1ccc(S(=O)(=O)Nc2cc(OC)c(Cl)cc2OC)cc1 [Compound 14, 4-Butoxy-N-(4-chloro-2,5-dimethoxyphenyl)benzenesulfonamide] | gradual loss of activity | gradual loss of activity | – | –
10 | – | CCCOc1ccc(S(=O)(=O)Nc2cc(OC)c(Cl)cc2OC)cc1 [Compound 13, N-(4-chloro-2,5-dimethoxyphenyl)-4-propoxybenzenesulfonamide] | weakly active | weakly active | – | –
11 | – | COc1cc(NS(=O)(=O)c2ccc(O)cc2)c(OC)cc1Cl [Compound 11, N-(4-chloro-2,5-dimethoxyphenyl)-4-hydroxybenzenesulfonamide] | not tolerated | not tolerated | – | –
12 | – | CCOc1ccc(S(=O)(=O)Nc2cc(OC)c(N=[N+]=[N-])cc2OC)cc1 [Compound 59, N-(4-azido-2,5-dimethoxyphenyl)-4-ethoxybenzenesulfonamide] | potent | potent | – | –
13 | – | CCOC(=O)CN(c1cc(OC)c(Cl)cc1OC)S(=O)(=O)c1ccc(OCC)cc1 [Compound 49, Ethyl N-(4-chloro-2,5-dimethoxyphenyl)-N-((4-ethoxyphenyl)sulfonyl)glycinate] | retained dual NF-κB and ISRE activities | retained dual NF-κB and ISRE activities | – | –
14 | – | COc1cc(NS(=O)(=O)c2ccccc2OC)c(OC)cc1Cl [Compound 24, N-(4-chloro-2,5-dimethoxyphenyl)-2-methoxybenzenesulfonamide] | none of these molecules was active | none of these molecules was active | – | –
15 | – | COc1cc(NS(=O)(=O)c2ccc([N+](=O)[O-])cc2)c(OC)cc1Cl [Compound 17, N-(4-chloro-2,5-dimethoxyphenyl)-4-nitrobenzenesulfonamide] | either weakly active or completely inactive | either weakly active or completely inactive | – | –
16 | – | C#CCCCN(c1cc(OC)c(Cl)cc1OC)S(=O)(=O)c1ccc(OCC)cc1 [Compound 44, N-(4-chloro-2,5-dimethoxyphenyl)-4-ethoxy-N-(pent-4-yn-1-yl)benzenesulfonamide] | retained activity almost equivalent to that of compound 1 | retained activity almost equivalent to that of compound 1 | – | –
17 | – | CCOc1ccc(S(=O)(=O)N(CCCNC(=O)CCCC[C@H]2SC[C@H]3NC(=O)N[C@H]32)c2cc(OC)c(Cl)cc2OC)cc1 [Compound 58, N-(3-((N-(4-chloro-2,5-dimethoxyphenyl)-4-ethoxyphenyl)sulfonamido)propyl)-5-((3aR,4R,6aS)-2-oxohexahydro-1H-thieno[3,4-d]imidazol-4-yl)pentanamide] | equipotent to compound 1 | equipotent to compound 1 | – | –
18 | – | CCOc1ccc(S(=O)(=O)N(CCCO)c2cc(OC)c(Cl)cc2OC)cc1 [Compound 51, N-(4-chloro-2,5-dimethoxyphenyl)-4-ethoxy-N-(3-hydroxypropyl)benzenesulfonamide] | retained activity in both the assays | retained activity in both the assays | – | –
19 | – | C#CCN(c1cc(OC)c(N=[N+]=[N-])cc1OC)S(=O)(=O)c1ccc(OCC)cc1 [Compound 62, N-(4-azido-2,5-dimethoxyphenyl)-4-ethoxy-N-(prop-2-yn-1-yl)benzenesulfonamide] | very potent | very potent | – | –
20 | – | 3-Bromo-N-(4-chloro-2,5-dimethoxyphenyl)-4-ethoxybenzenesulfonamide [Compound 25] | inactive | inactive | – | –
21 | – | COc1cc(NS(=O)(=O)c2ccc(C(N)=O)cc2)c(OC)cc1Cl [Compound 27, 4-(N-(4-chloro-2,5-dimethoxyphenyl)sulfamoyl)benzamide] | lost activity | lost activity | – | –
22 | – | CCOc1ccc(S(=O)(=O)Nc2ccc(Cl)cc2OC)cc1 [Compound 5, N-(4-chloro-2-methoxyphenyl)-4-ethoxybenzenesulfonamide] | complete loss of activity | complete loss of activity | – | –
23 | – | CCOC(=O)c1ccc(S(=O)(=O)Nc2cc(OC)c(Cl)cc2OC)cc1 [Compound 29, Ethyl 4-(N-(4-chloro-2,5-dimethoxyphenyl)sulfamoyl)benzoate] | retained partial activity | retained partial activity | – | –
24 | – | CCOc1ccc(S(=O)(=O)Nc2cc(OC)c(Cl)c(OC)c2)cc1 [Compound 8, N-(4-chloro-3,5-dimethoxyphenyl)-4-ethoxybenzenesulfonamide] | complete loss of activity; also recorded: slightly skewed ISRE activity | complete loss of activity | – | –
25 | – | CCOc1ccc(S(=O)(=O)N(CCCNC(=O)CCCCCNC(=O)c2ccc3c(c2)C(=O)OC32c3ccc(O)cc3Oc3cc(O)ccc32)c2cc(OC)c(Cl)cc2OC)cc1 [Compound 56, N-(6-((3-((N-(4-chloro-2,5-dimethoxyphenyl)-4-ethoxyphenyl)sulfonamido)propyl)amino)-6-oxohexyl)-3’,6’-dihydroxy-3-oxo-3H-spiro[isobenzofuran-1,9’-xanthene]-5-carboxamide] | completely inactive | completely inactive | – | –
26 | – | CCOc1ccc(S(=O)(=O)N(Cc2ccccc2)c2cc(OC)c(Cl)cc2OC)cc1 [Compound 46, N-benzyl-N-(4-chloro-2,5-dimethoxyphenyl)-4-ethoxybenzenesulfonamide] | potent analogs | potent analogs | – | –
27 | – | CCOC(=O)CCCN(c1cc(OC)c(Cl)cc1OC)S(=O)(=O)c1ccc(OCC)cc1 [Compound 50, Ethyl 4-((N-(4-chloro-2,5-dimethoxyphenyl)-4-ethoxyphenyl)sulfonamido)butanoate] | retained dual NF-κB and ISRE activities | retained dual NF-κB and ISRE activities | – | –
28 | – | COc1cc(NS(=O)(=O)c2ccc(C#N)cc2)c(OC)cc1Cl [Compound 19, N-(4-chloro-2,5-dimethoxyphenyl)-4-cyanobenzenesulfonamide] | either weakly active or completely inactive | either weakly active or completely inactive | – | –
